The subject of one data set is CHO-CXCR4 cells. Put plainly: Cell uptake, internalization and efflux of tracer. In kind it is cell-based, Chinese hamster. The method, boiled down:
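CHO-CXCR4 cells (F-12K, 10 % FBS) seeded at 1×10^5/well and given 11.1 kBq (0.3 µCi) tracer at 37 °C for 5–120 min. Blocking used 10 µg/well (22 µM) unlabeled peptide for 2 h. Cells were washed twice with cold PBS, lysed in 0.1 M NaOH and γ-counted. For internalization, an extra 1 min wash in 50 mM glycine/0.1 M NaCl, pH 2.8, was added. For efflux, cells were loaded for 2 h, then given tracer-free medium. Values are % of added activity, mean of three experiments ± SD.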

The subject of a further data set is CHO-CXCR4 and CHO tumors. In kind it is in vivo, mice.
The next data set can be described thus: in vivo. Details: species or system mice. Conditions: mouse, iv, 100 uCi/mouse, total radioactivity.

Where a SMILES comes first, the peptide text is derived from it. Bridges are numbered along the chain shown (N, C = ends). [ ]: non-standard residue; d: D form. The star is where a group is joined. NOTA = O=C(O)CN1CCN(CC(=O)O)CCN(CC(=O)*)CC1; 2Nal = N[C@@H](Cc1ccc2ccccc2c1)C(=O)O; Cit = NC(=O)NCCC[C@H](N)C(=O)O

Take `N=C(N)NCCC[C@H](NC(=O)[C@@H]1CSSC[C@H](NC(=O)[C@H](Cc2ccc3ccccc3c2)NC(=O)[C@H](CCCNC(=N)N)NC(=O)[C@H](CCCNC(=N)N)NC(=O)CN2CCN(CC(=O)O)CCN(CC(=O)O)CC2)C(=O)N[C@@H](Cc2ccc(O)cc2)C(=O)N[C@@H](CCCNC(N)=O)C(=O)N[C@@H](CCCCN)C(=O)N[C@H](CCCCN)C(=O)N2CCC[C@H]2C(=O)N[C@@H](Cc2ccc(O)cc2)C(=O)N[C@@H](CCCNC(=N)N)C(=O)N[C@@H](CCCNC(N)=O)C(=O)N1)C(N)=O` [Al[^18F]NOTA-T140] ({NOTA}-RR[2Nal]CY[Cit]K[dK]PYR[Cit]CR-NH2; disulfide 4-13): the “cell uptake with blocking by unlabeled peptide” value in the data set on CHO-CXCR4 cells (2 h, 10 µg/well (22 µM) unlabeled peptide) is 5.11±0.35%. For the same molecule, in the data set with CHO-CXCR4 cells (2 h, acid wash (glycine pH 2.8) removes surface-bound tracer), the “share of the uptake due to internalization” value is given as about 50%. The “efflux from the cells” value with CHO-CXCR4 cells (after 2 h loading at 37 °C, medium replaced) is given as “slow”. Also, the “reduction in CHO-CXCR4 tumor uptake on blocking” value in the data set on CHO-CXCR4 and CHO tumors (co-injection of 100 µg unlabeled peptide, PET 1 h post-injection) is on record as 50–60%. In the data set on CHO-CXCR4 and CHO tumors (mouse, in vivo), the “change of tracer uptake in the bone on blocking” value is “significantly reduced”. Besides, the tissue uptake (usually the percentage of the injected dose found per gram of tissue) at 2 h in “in vivo” (biodistribution: bone) was 2.95 ± 0.74 %ID/g; in “in vivo” (biodistribution: kidneys) it was 32.8 ± 2.62 %ID/g; in “in vivo” (biodistribution: liver), 34.2 ± 4.98 %ID/g; in the data set “in vivo” (biodistribution: spleen) it was 6.37 ± 1.18 %ID/g.

(Values after PMC5242338 (Molecular imaging and biology : MIB : the official …, 2016).)
